Usually Ki stands for the dissociation constant of the complex between target and ligand, obtained from inhibition or displacement. A word on the TD50: it is the dose at which the toxic effect under study appears in half of the subjects. The term ED50 denotes the dose that gives a 50% effect, or the effect in half of the subjects.

Each structure is given as a SMILES string.

The target in series [1] is 5-hydroxytryptamine receptor 7 (Homo sapiens, UniProt P34969). As to the kind of experiment: Displacement of [3H]5-CT from human 5HT7b receptor expressed in HEK293 cells after 1 hr. In kind it is cell-based. For orientation: Displacement assays read how much labelled ligand stays bound in the presence of the test substance.
Sequence of 5-hydroxytryptamine receptor 7 (P34969 whole entry): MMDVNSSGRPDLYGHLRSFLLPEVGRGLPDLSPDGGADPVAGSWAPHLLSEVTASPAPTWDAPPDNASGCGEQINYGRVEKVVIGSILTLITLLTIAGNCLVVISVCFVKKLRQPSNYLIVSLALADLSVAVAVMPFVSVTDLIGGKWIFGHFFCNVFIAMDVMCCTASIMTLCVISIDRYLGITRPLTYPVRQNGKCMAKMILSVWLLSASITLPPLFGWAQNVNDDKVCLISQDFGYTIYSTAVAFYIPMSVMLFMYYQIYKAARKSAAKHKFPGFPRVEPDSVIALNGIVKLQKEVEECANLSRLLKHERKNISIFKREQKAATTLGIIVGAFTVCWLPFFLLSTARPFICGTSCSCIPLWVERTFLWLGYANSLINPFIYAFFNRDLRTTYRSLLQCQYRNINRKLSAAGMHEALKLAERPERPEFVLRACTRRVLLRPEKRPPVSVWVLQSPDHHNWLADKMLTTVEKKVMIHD
Series [2] in a line: Displacement of [3H]CGP-12177 from beta1-adrenergic receptor in rat cerebral cortex after 60 mins by scintillation counting. The series is classed as tissue-based. In a few lines: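 Radioligand binding on rat brain tissue membranes, run in 96-well format. Ki was calculated by the Cheng–Prusoff equation.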
Series [3] addresses T1, Adrenergic receptor alpha-1 (Rattus norvegicus, UniProt P15823+P23944+P43140).
T1 sequence (P15823 whole entry): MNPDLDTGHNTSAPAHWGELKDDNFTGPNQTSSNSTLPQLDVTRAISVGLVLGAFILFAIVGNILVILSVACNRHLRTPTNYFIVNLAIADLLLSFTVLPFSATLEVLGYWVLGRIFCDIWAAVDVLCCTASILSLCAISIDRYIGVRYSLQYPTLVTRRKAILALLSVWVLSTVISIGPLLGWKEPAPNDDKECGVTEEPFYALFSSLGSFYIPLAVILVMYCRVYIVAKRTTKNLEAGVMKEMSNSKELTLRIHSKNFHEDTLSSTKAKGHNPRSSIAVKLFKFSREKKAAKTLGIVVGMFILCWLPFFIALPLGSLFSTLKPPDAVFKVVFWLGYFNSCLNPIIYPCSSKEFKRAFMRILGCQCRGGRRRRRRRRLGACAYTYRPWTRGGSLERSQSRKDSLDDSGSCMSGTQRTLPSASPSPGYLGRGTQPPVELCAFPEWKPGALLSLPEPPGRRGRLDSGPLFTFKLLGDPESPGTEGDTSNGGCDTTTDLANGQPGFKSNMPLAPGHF
T1 sequence (P23944 whole entry): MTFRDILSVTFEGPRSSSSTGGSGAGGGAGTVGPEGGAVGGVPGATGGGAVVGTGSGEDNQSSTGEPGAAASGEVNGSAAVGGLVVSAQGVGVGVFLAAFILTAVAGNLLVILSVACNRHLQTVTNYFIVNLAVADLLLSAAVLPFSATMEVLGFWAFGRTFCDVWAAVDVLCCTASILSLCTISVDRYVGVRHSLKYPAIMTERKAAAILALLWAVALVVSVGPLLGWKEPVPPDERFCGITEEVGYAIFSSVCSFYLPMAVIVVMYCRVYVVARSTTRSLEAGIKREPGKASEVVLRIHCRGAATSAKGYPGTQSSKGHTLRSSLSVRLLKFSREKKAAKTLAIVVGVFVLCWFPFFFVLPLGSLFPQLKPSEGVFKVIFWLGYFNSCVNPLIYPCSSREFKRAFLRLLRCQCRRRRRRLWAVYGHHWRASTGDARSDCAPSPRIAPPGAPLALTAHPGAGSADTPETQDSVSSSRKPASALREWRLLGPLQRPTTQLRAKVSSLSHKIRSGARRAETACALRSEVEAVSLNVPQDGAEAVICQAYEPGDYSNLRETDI
T1 sequence (P43140 whole entry): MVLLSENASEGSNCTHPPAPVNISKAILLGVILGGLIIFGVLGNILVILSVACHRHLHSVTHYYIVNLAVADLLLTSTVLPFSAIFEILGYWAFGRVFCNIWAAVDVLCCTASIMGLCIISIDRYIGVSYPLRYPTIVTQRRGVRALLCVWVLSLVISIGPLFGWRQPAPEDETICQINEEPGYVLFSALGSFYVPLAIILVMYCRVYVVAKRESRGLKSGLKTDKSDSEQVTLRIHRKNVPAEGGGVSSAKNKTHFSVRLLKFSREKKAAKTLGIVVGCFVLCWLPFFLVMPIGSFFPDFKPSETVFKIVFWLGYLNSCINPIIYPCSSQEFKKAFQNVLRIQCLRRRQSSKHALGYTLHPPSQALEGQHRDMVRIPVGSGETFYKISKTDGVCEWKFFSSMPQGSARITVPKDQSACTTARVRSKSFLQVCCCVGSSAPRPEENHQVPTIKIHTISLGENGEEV
Description: Displacement of [3H]prazosin from alpha1-adrenergic receptor in rat cerebral cortex after 30 mins by scintillation counting. The series is classed as tissue-based. The method, boiled down:
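Radioligand binding on rat brain tissue membranes, run in 96-well format. [3H]prazosin was used for α1 (n = 2) and [3H]CGP-12177 for β1 (n = 2). Ki was calculated by the Cheng–Prusoff equation.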

The target of series [4] is T2, 5-hydroxytryptamine receptor 1A (Homo sapiens, UniProt P08908).
T2 sequence (P08908 whole entry): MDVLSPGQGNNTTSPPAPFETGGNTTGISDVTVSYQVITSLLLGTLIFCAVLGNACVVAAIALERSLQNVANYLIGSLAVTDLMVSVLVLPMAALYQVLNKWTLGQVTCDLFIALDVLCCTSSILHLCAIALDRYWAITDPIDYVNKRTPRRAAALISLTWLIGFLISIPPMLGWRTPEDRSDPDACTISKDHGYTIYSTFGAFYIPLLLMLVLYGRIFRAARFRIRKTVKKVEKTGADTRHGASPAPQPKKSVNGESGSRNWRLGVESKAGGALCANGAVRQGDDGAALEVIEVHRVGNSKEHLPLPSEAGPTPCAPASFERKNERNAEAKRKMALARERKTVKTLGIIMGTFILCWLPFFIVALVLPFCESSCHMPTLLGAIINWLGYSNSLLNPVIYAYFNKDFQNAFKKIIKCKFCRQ
As to the kind of experiment: Displacement of [3H]8-OH-DPAT from human 5HT1A receptor expressed in HEK293 cells after 1 hr. In kind it is cell-based.

For series [5], the target named is 5-hydroxytryptamine receptor 6 (Homo sapiens, UniProt P50406). As to the kind of experiment: Displacement of [3H]LSD from human 5HT6 receptor expressed in HEK293 cells after 1 hr. In kind it is cell-based.
Sequence of 5-hydroxytryptamine receptor 6 (P50406 whole entry): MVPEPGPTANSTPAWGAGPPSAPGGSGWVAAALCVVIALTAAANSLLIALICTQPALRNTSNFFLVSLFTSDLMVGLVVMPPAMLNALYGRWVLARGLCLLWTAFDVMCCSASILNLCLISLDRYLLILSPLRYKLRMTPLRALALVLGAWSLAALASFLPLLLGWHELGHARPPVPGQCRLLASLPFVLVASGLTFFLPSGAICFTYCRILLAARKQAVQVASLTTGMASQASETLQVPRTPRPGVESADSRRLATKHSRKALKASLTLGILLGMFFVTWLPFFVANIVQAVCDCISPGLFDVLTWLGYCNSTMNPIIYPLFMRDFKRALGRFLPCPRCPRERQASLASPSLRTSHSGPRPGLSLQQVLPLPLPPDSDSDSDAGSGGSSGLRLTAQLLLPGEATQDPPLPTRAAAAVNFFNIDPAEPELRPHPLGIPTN
Series [6] can be described thus: Neurotoxicity in po dosed Sprague-Dawley rat assessed as minimal motor impairment by rotorod test. The series is classed as toxicity, organism-based. To be noted: in vivo.
The subject of series [7] is Mus musculus. Description: Neurotoxicity in CF1 mouse assessed as minimal motor impairment at 30 mg/kg, ip after 4 hrs by rotorod test. In kind it is toxicity, organism-based. Set-up: dose 30 mg/kg, route intraperitoneal. To be noted: in vivo. In a few lines:
(§1)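 Rotarod neurotoxicity screen in mice dosed i.p. at 30, 100 or 300 mg/kg, read 0.5 or 4 h after dosing. The animal must stay on a rod rotating at 6 rpm without falling, measured 3 times within 1 min. A fall counts as minimal motor impairment. Result is recorded as impaired animals over animals used.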
For orientation: Falling from the rotarod earlier than controls is read as motor impairment.

In series [8] the test system is Mus musculus. Description: Neurotoxicity in CF1 mouse assessed as minimal motor impairment at 100 mg/kg, ip after 4 hrs by rotorod test. Set-up: dose 100 mg/kg, route intraperitoneal. In kind it is toxicity, organism-based. Conditions: in vivo. The method, boiled down: as §1
For series [9], the system named is Mus musculus. Description: Neurotoxicity in CF1 mouse assessed as minimal motor impairment at 300 mg/kg, ip after 4 hrs by rotorod test. In kind it is toxicity, organism-based. Set-up: dose 300 mg/kg, route intraperitoneal. Conditions: in vivo. In a few lines: as §1
Series [10] has as its system Rattus norvegicus. As to the kind of experiment: Neurotoxicity in Sprague-Dawley rat assessed as minimal motor impairment at 30 mg/kg, po after 0.5 hrs by rotorod test. To be noted: in vivo.
Series [11] has as its system Rattus norvegicus. As to the kind of experiment: Anticonvulsant activity in po dosed Sprague-Dawley rat assessed as protection against maximal electroshock-induced seizures after 4 hrs. In kind it is functional. The method, boiled down: (§2)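 Quantitative oral assay in rats, run at a time to peak effect of 4 h. ED50 is the dose protecting 50% of animals against MES or ScMet seizures, with 95% confidence interval. TD50 is the dose giving neurotoxicity in 50% of animals. PI = TD50/ED50.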
In general terms: The maximal electroshock test induces tonic seizures with an electrical stimulus.

For series [12], the system named is Mus musculus. As to the kind of experiment: Neurotoxicity in CF1 mouse assessed as minimal motor impairment at 100 mg/kg, ip after 0.5 hrs by rotorod test. The series is classed as toxicity, organism-based. Also on record: dose 100 mg/kg, route intraperitoneal. To be noted: in vivo. In a few lines: as §1
The test system of series [13] is Rattus norvegicus. Description: Protective index, ratio of TD50 for po dosed Sprague-Dawley rat assessed as minimal motor impairment by rotorod test to ED50 for po dosed Sprague-Dawley rat assessed as protection against maximal electroshock-induced seizures. The series is classed as functional. The method, boiled down: as §2
Series [14] relates to Rattus norvegicus. Description: Anticonvulsant activity in po dosed Sprague-Dawley rat assessed as protection against subcutaneous metrazole-induced seizures after 4 hrs. The series is classed as functional. The method, boiled down: as §2
The subject of series [15] is Mus musculus. As to the kind of experiment: Neurotoxicity in CF1 mouse assessed as minimal motor impairment at 30 mg/kg, ip after 0.5 hrs by rotorod test. In kind it is toxicity, organism-based. Also on record: dose 30 mg/kg, route intraperitoneal. Conditions: in vivo. The method, boiled down:
as §1

In series [16] the test system is Rattus norvegicus. Description: Neurotoxicity in Sprague-Dawley rat assessed as minimal motor impairment at 30 mg/kg, po after 2 hrs by rotorod test. To be noted: in vivo.
Series [17] deals with Rattus norvegicus. As to the kind of experiment: Neurotoxicity in Sprague-Dawley rat assessed as minimal motor impairment at 30 mg/kg, po after 4 hrs by rotorod test. To be noted: in vivo.
Series [18] relates to Mus musculus. As to the kind of experiment: Neurotoxicity in CF1 mouse assessed as minimal motor impairment at 300 mg/kg, ip after 0.5 hrs by rotorod test. The series is classed as toxicity, organism-based. Set-up: dose 300 mg/kg, route intraperitoneal. Conditions: in vivo. In a few lines: as §1
For series [19], the system named is Rattus norvegicus. Description: Neurotoxicity in Sprague-Dawley rat assessed as minimal motor impairment at 30 mg/kg, po after 1 hr by rotorod test. Conditions: in vivo.
Series [20] concerns Rattus norvegicus. Description: Neurotoxicity in Sprague-Dawley rat assessed as minimal motor impairment at 30 mg/kg, po after 0.25 hrs by rotorod test. To be noted: in vivo.

Turning to `COc1ccccc1N1CCN(Cc2ccc3oc4ccccc4c(=O)c3c2)CC1.Cl`, the Ki in series [1] was 426 nM; in [2], greater than 10 µM; in series [3] it was 3.66 µM; in series [4] it was 117 nM; in series [5], 5.94 µM.
As to `COc1ccc2c(=O)c3cc(CN4CCN(Cc5ccccc5)CC4)ccc3oc2c1`, in series [6], the TD50 is greater than 300 mg/kg. The Activity entry in the series with Mus musculus [7], with Mus musculus [8], in the series on Mus musculus [9], in the series with Rattus norvegicus [10], with Mus musculus [12] and in the series with Mus musculus [15] was “Non-toxic” throughout. Besides, the Activity result in the series on Rattus norvegicus [16], in the series with Rattus norvegicus [17], in the series with Mus musculus [18], in the series on Rattus norvegicus [19] and in the series with Rattus norvegicus [20] was “Non-toxic” in each case. Besides, the ED50 in the series with Rattus norvegicus [11] is 105 mg/kg; in the series with Rattus norvegicus [14], greater than 250 mg/kg. For the same molecule, the “Ratio TD50/ED50” value in the series on Rattus norvegicus [13] is reported as greater than 2.86.

Source of the values: ChEMBL document CHEMBL2401625, “Synthesis and evaluation of pharmacological properties of some new xanthone derivatives with piperazine moiety” (Bioorg Med Chem Lett, 2013).
